Test results reported in ChEMBL document CHEMBL1212911, “Identification of potent and selective amidobipyridyl inhibitors of protein kinase D” (J Med Chem, 2010).
Active and inactive are the calls of the source. No cut-off for these calls is given here.

Columns and labels:
Pkd1 (Rattus norvegicus) = Pkd1 (Rattus norvegicus) (UniProt Q9ERV0); test: Inhibition of PKD1 in rat ventricular myosyte assessed as inhibition of HDAC5 neuclear export
Outline: (§1)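 Neonatal rat ventricular myocytes infected with adenovirus encoding GFP-HDAC5 and plated on gelatin-coated wells. Cells exposed to compound and stimulated with PGF2α for 2 h, then fixed. Cytoplasmic versus nuclear GFP intensity quantified by high-content imaging.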

[1] = target: G protein-coupled receptor kinase 5 (Homo sapiens) (UniProt P34947); test: Inhibition of human GRK5; conditions: concentration not given here
Outline: (§2)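 Selectivity screen run externally (Invitrogen SelectScreen). Percent inhibition measured at 1 μM compound, mean of 2 measurements.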

[2] = target: Serine/threonine-protein kinase MARK2 (Homo sapiens) (UniProt Q7KZI7); test: Inhibition of human MARK2; conditions: concentration not given here; outline: as §2
[3] = Inhibition of alpha1 adrenoceptor
[4] = target: T1, Serine/threonine-protein kinase D1 (Homo sapiens, UniProt Q15139); test: Inhibition of PKD1 assessed as inhibition of HDAC5 neuclear export; outline: as §1
T1 sequence (Q15139 whole entry): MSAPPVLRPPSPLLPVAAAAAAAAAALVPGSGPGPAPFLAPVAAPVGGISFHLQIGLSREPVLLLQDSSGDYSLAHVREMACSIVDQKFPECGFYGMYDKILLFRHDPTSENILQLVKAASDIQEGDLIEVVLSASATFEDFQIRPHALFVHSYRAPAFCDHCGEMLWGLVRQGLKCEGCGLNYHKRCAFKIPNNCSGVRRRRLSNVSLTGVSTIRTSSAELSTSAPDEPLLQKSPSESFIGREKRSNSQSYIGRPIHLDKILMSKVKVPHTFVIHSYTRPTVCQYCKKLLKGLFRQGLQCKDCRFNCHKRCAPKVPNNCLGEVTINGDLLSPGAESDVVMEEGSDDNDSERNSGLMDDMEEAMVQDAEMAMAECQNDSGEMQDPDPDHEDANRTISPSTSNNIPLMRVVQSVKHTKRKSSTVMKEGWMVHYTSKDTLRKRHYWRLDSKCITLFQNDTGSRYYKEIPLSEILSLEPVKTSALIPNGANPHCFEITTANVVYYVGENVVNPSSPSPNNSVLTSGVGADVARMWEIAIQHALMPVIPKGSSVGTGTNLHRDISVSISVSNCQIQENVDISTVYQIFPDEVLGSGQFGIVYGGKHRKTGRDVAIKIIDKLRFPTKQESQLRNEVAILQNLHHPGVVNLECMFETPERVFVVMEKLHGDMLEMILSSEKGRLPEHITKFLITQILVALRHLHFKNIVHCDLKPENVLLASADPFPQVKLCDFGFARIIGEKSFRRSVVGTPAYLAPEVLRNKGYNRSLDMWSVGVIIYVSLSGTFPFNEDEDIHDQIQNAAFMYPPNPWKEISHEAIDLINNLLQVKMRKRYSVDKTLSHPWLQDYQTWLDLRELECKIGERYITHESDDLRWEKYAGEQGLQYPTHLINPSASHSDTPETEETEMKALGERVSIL

Rattus norvegicus [5] = test: Antihypertensive activity in thoracic aortic banded Sprague-Dawley rat assessed as inhibition of cardia hypertrophy at 5 mg/kg, sc; format: functional, organism-based; design: dose 5 mg/kg; conditions: Aorta
Outline: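 Rats fitted with an aortic occlusion cuff or given sham surgery. Dosed 5 mg/kg/day sc in acidified captisol, or vehicle, for 2 weeks. End-point cardiac performance assessed by ultrasound and hemodynamics by direct catheterization.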

[6] = target: T1, Serine/threonine-protein kinase D1; test: Inhibition of PKD1 by TR-FRET assay
Outline: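 Full-length wild-type PKD1 expressed and purified from Sf9 cells, 0.2 μg/mL, in 35 mM Tris-HCl pH 7.5, 5 mM MgCl2, 0.02% Tween-20, 20 μM ATP, 1 mM DTT. Reaction started with 2 μM biotinylated syntide-2 and run 50 min at room temperature. Stopped with EDTA plus europium anti-rabbit IgG, anti-phospho-syntide-2 antibody and streptavidin-APC. LANCE TR-FRET 665/615 ratio read after 1 h. 11-point curves in triplicate gave IC50.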

Rattus norvegicus [7] = species on record: Rattus norvegicus; test: Inhibition of PMA-induced PKD autophosphorylation in Dahl salt-sensitive rat PBMC
Outline: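 Male Dahl salt-sensitive rats, 6–7 weeks old, were switched from a 0.49% to an 8.0% NaCl diet for 2 weeks. Dosing was daily sc (1.0 mL/kg) with vehicle (10% 1 N HCl/90% of 10% captisol, pH 4.6 buffer) or 0.5, 1.5 or 5 mg/kg compound. On day 14, PBMCs were isolated and stimulated with PMA. The read-out was PKD Ser916 autophosphorylation.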

[8] = target: Calcium/calmodulin-dependent protein kinase type 1D (Homo sapiens) (UniProt Q8IU85); test: Inhibition of CaMK1delta; conditions: concentration not given here; outline: as §2
[9] = target: Beta-1 adrenergic receptor (Homo sapiens, UniProt P08588); test: Inhibition of beta-1 adrenoceptor
[10] = AUC (0 to 8 hrs) in Dahl salt-sensitive rat at 50 mg/kg, sc; format: ADME, organism-based; design: time < 8 hr, dose 50 mg/kg, route subcutaneous; conditions: plasma
Outline: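 Dahl salt-sensitive rats given 50 mg/kg sc in 10% 1 N HCl, 90% Captisol in pH buffer (10%). Plasma exposure followed over time to give AUC.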

[11] = target: T2, Serine/threonine-protein kinase D2 (Homo sapiens, UniProt Q9BZL6); test: Inhibition of PKD2 by TR-FRET assay
T2 sequence (Q9BZL6 whole entry): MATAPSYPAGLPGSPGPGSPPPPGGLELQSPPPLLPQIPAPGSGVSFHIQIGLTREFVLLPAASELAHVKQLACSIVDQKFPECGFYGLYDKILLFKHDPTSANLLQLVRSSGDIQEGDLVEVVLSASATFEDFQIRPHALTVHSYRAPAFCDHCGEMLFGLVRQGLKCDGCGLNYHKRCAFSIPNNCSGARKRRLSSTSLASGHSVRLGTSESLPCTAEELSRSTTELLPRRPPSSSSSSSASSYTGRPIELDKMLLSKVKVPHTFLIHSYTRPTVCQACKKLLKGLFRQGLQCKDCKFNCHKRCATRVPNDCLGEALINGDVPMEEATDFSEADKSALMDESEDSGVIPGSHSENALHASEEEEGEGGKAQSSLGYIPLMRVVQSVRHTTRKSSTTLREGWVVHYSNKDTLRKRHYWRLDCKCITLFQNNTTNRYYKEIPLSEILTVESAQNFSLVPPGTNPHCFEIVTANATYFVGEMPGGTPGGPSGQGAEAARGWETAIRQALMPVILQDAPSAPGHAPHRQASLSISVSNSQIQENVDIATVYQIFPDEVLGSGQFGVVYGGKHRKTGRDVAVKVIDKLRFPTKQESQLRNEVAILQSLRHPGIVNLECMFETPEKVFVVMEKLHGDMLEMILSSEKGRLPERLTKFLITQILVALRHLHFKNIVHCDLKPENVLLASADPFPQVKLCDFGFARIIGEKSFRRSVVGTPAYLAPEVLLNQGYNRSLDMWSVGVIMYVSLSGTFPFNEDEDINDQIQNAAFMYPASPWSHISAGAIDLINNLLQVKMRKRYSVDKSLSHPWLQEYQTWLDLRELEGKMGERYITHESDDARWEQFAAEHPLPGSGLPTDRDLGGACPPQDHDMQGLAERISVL

[12] = target: Calcium/calmodulin-dependent protein kinase type II subunit delta (Homo sapiens) (UniProt Q13557); test: Inhibition of human CaMK2delta; conditions: concentration not given here; outline: as §2

Sequence of Beta-1 adrenergic receptor (P08588 whole entry): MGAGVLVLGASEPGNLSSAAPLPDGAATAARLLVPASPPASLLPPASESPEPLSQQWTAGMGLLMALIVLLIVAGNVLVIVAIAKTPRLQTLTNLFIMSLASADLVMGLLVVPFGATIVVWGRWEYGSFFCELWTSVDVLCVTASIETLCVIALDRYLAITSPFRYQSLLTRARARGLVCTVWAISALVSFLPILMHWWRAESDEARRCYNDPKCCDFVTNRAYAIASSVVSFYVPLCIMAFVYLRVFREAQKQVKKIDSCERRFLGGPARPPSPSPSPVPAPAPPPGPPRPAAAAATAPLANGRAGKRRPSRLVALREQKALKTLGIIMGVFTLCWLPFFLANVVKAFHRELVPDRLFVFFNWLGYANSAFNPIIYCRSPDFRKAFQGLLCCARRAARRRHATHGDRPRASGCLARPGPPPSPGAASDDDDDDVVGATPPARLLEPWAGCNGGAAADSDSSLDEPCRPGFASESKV
Sequence of Pkd1 (Rattus norvegicus) (Q9ERV0 as listed by the source): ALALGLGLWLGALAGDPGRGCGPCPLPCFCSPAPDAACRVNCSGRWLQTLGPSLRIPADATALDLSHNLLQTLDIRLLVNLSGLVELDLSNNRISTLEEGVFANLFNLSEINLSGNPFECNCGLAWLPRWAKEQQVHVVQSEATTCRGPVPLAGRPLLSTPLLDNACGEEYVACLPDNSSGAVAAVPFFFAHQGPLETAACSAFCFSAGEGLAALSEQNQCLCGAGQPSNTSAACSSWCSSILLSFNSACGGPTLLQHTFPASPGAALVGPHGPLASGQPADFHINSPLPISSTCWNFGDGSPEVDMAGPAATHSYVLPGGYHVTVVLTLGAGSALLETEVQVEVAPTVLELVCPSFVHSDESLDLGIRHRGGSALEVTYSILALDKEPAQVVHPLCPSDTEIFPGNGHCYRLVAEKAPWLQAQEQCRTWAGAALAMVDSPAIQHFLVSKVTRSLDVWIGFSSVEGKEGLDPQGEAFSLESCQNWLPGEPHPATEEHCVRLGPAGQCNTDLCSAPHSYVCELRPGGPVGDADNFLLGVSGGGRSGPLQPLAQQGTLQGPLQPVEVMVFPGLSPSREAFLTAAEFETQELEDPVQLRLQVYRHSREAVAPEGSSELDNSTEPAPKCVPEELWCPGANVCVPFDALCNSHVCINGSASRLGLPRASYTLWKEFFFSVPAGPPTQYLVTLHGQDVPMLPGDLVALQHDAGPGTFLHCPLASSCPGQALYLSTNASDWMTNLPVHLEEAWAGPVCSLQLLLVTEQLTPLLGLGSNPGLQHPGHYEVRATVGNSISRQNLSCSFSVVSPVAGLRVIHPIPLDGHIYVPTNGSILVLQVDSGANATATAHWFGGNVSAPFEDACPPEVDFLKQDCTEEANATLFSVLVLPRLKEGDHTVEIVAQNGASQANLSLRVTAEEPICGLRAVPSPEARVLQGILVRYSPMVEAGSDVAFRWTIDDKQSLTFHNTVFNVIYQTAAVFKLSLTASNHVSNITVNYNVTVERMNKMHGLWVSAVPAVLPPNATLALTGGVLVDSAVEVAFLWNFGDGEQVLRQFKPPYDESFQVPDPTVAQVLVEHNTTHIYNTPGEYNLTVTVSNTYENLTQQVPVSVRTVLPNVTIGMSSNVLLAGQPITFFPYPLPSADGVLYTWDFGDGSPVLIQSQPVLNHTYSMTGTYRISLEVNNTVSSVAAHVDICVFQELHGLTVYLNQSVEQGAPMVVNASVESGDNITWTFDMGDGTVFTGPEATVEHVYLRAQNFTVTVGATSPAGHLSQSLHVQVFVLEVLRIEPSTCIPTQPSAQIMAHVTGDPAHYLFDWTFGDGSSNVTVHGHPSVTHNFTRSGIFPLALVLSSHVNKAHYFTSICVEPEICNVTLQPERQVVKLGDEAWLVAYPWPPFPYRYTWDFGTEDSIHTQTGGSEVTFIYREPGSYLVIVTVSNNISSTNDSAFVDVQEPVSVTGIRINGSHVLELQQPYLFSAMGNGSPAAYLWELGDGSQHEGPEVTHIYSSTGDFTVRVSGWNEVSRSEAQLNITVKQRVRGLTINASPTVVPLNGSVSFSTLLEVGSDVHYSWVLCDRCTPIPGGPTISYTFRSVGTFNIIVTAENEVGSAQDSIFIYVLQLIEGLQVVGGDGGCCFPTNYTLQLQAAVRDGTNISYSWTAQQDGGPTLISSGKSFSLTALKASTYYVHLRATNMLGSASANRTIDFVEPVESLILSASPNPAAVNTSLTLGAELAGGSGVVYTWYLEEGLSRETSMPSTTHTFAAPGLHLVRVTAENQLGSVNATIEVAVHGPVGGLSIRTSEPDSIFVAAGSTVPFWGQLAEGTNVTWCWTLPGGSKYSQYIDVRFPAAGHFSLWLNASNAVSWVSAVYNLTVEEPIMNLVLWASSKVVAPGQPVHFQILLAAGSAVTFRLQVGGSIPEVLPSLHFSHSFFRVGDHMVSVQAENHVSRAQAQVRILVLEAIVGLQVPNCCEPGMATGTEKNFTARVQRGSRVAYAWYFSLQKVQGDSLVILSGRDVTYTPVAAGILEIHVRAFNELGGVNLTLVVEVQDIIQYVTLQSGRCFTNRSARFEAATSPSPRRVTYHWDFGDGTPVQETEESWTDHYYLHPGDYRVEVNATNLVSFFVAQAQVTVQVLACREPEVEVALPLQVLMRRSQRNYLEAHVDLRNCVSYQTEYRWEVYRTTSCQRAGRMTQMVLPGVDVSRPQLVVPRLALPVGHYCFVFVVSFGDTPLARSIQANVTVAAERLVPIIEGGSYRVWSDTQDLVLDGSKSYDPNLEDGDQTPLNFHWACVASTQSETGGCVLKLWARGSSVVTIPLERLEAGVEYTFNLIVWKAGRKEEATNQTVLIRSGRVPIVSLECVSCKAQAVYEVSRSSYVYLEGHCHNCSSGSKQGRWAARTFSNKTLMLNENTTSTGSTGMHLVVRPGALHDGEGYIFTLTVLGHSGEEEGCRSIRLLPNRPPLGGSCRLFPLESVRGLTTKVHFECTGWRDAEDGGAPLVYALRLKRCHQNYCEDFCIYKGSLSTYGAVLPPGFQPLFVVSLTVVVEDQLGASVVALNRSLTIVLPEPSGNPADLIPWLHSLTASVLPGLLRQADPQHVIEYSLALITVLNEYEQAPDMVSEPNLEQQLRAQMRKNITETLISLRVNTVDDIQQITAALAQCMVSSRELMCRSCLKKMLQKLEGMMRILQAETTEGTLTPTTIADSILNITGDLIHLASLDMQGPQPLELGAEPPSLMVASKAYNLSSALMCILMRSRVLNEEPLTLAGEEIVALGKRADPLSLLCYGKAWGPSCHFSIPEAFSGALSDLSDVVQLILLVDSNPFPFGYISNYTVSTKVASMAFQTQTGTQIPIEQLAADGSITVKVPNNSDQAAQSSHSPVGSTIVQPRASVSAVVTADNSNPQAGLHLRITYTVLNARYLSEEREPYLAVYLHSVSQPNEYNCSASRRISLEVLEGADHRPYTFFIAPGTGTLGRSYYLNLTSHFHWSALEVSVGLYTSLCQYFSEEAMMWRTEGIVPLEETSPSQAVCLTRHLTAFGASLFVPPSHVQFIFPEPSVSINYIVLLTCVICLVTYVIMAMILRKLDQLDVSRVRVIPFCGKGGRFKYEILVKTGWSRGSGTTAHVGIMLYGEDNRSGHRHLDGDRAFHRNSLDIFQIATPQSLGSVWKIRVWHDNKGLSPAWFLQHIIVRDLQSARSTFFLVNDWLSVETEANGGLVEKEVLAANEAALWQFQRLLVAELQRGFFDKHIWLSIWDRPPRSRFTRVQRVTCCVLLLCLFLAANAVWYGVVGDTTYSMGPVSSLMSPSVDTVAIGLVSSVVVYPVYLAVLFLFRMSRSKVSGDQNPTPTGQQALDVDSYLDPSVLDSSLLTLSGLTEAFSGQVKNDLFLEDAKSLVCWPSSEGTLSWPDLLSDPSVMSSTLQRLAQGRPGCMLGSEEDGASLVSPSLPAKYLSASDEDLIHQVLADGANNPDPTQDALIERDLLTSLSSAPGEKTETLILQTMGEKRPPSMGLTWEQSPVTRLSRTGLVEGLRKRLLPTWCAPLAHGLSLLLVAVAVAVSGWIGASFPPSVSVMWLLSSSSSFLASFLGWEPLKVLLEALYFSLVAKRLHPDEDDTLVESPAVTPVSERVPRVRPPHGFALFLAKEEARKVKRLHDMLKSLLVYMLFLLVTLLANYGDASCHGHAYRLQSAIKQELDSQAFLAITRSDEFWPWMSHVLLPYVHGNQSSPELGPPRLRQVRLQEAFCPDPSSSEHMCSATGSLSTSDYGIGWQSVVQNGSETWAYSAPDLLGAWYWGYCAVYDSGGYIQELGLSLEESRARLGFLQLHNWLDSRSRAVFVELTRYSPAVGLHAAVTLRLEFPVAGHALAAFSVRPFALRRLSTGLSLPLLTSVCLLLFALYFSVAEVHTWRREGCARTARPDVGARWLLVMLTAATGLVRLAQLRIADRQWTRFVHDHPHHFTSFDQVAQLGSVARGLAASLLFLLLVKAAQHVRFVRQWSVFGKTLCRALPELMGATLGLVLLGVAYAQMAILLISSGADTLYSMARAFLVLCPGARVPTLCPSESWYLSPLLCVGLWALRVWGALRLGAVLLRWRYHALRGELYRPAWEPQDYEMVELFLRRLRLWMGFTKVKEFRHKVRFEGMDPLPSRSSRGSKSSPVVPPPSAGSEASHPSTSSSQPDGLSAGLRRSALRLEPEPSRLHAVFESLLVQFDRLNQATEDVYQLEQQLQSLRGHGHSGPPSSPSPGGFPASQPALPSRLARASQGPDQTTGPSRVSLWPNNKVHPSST
Sequence of Calcium/calmodulin-dependent protein kinase type 1D (Homo sapiens) (Q8IU85 whole entry, looked up): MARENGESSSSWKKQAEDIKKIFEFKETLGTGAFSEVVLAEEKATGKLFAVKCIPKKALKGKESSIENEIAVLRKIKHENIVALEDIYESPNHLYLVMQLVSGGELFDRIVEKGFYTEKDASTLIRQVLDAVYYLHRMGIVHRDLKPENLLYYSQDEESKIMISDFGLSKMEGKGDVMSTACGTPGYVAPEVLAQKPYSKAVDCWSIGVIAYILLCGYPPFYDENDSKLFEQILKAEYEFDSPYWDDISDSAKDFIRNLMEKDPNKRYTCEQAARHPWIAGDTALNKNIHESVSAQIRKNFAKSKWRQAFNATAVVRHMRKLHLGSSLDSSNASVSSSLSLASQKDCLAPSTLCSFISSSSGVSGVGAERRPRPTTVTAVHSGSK

inhibition (Pkd1 (Rattus norvegicus)): Active
inhibition [1]: 2%
inhibition [2]: 27%
IC50 [3]: 3000 nM
EC50 [4]: 77 nM
IC50 [6]: 1 nM
inhibition (Rattus norvegicus [7]): inactive
inhibition [8]: 6%
IC50 [9]: 8300 nM
AUC(0-t) at 8 h [10]: 25.8 µM·h
IC50 [11]: 9 nM
inhibition [12]: 26%
Compound: NC(=O)c1cc(-c2ccnc(NC3CCCCC3)c2)nc(N2CCNCC2)c1
inhibition (Rattus norvegicus [5]): inactive
